The values that follow come from PMC3718025 (Bioconjugate chemistry, 2011).

For the experiment, the system named is luciferase expression in M21+GL3 cells. Put plainly: Luciferase knockdown. The note with it: 25 nM, no transfection agent; 4 h serum free, then 2% serum to 96 h. In kind it is cell-based, human. The method in brief: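 M21+GL3 stable clone made by nucleoporation with pGL3-promoter plus pcDNA3.1/hygro (10:1), selected two weeks in 500 μg/ml hygromycin B. siRNA added 4 h at 37°C in serum-free OPTI-MEM, then serum added to 2% and incubated to 96 h total. Lipofectamine 2000-complexed siRNA served as positive control, its medium swapped to DMEM-H with 2% serum. Lysate luminescence read and normalized to total cellular protein.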

As to “AccGAAAGGucuuAccGGAdTsdTX2 (head to tail) [compound 14]”, the reduction in luciferase is reported as 70%.
